Published values from different studies.
Protocols differ between the studies behind these lines.
Target: Serine/threonine-protein kinase SIK2 (SIK2, Homo sapiens, UniProt Q9H0K1)

Structure (SMILES)	observed	action	method	concentration	endpoint	result
Cc1sc(C(=O)NC2COC2)cc1-n1cc(NC(=O)Nc2c(F)cccc2Cl)cn1	enzyme activity	inhibitor	–	10 µM	remaining activity	89.8%
O=C1CCc2cc(Nc3cc(OC4CCOCC4)c([N+](=O)[O-])cc3Cl)ccc2N1	cell-free assay	–	competition with immobilised ligand	1 µM	remaining binding	100%
O=C1Nc2ccc(Cl)cc2C1=Cc1cc(Cl)c(O)c(Cl)c1	cell-free assay	–	–	0.5 µM	remaining signal	95%
CN([C@@H]1CCc2c(CC(=O)O)c3cc(S(C)(=O)=O)ccc3n2C1)S(=O)(=O)c1ccc(F)cc1	cell-free assay	–	competition with immobilised ligand	1 µM	remaining binding	93%
COc1cc2ncnc(Nc3ccc(Oc4ccccc4)cc3C)c2cc1OC	enzyme activity	inhibitor	–	1 µM	inhibition	3%
COc1cc(Cl)c(C(=O)N[C@@H](CN[C@H]2CC[C@@H](N)CC2)Cc2ccc(C#N)cc2)cc1-c1ccc(CN[C@H](C)c2ccc(C)cc2)o1	enzyme activity	inhibitor	–	1 µM	remaining activity	96%
CNC(=O)Nc1ccc2c(c1)[C@@]1(CC2)OC(=O)N(CC(=O)N(Cc2ccc(F)cc2)[C@@H](C)C(F)(F)F)C1=O	cell-free assay	–	competition with immobilised ligand	1 µM	remaining binding	88%
COc1cc(/C=C/C(=O)CC(=O)/C=C/c2ccc(O)c(OC)c2)ccc1O	enzyme activity	inhibitor	–	1 µM	activity vs control	83%
CNCc1ccccc1-c1csc([C@@H](C)Nc2nc(C)nc3cc(OC)c(OC)cc23)c1	cell-free assay	–	competition with immobilised ligand	1 µM	remaining binding	100%
Nc1ncnc2occ(-c3ccc(NC(=O)Nc4cc(C(F)(F)F)ccc4F)cc3)c12	cell-free assay	inhibitor	–	20 µM	remaining signal	57%
FC(F)(F)Oc1cccc(-c2cnc3ccc(-c4ccncc4)nn23)c1	enzyme activity	inhibitor	radiometric	5 µM	activity vs control	69%
O=C(Nc1cnn(-c2csc(C(=O)NC3COC3)c2)c1)Nc1c(F)cccc1Cl	enzyme activity	inhibitor	–	5 µM	remaining activity	95.8%
COc1cc(Nc2c(C#N)cnc3cc(OCCCN4CCN(C)CC4)c(OC)cc23)c(Cl)cc1Cl	cell-free assay	–	–	0.5 µM	remaining signal	1.93%
COc1cc(-c2cc(-c3ccc(N4CCNCC4)cc3)cnc2N)cc(OC)c1OC	enzyme activity	inhibitor	–	1 µM	inhibition	82%
CC(C)(O)[C@H]1CC[C@H](Nc2ccc3ncc(-c4cccc(C(F)(F)F)c4)n3n2)CC1	enzyme activity	inhibitor	–	1 µM	remaining activity	47.7%
COc1cc(Nc2cnc(C#N)c(O[C@H](C)CN(C)C)n2)ncc1-c1cnn(C)c1	enzyme activity	inhibitor	radiometric	1 µM	remaining activity	80%
O=C1NC(=O)c2cc(Nc3ccc(F)cc3)c(Nc3ccc(F)cc3)cc21	cell-free assay	–	–	0.5 µM	remaining signal	103%
CC(C)(C)c1nc2c(s1)c1nc(N)ncc1c1ccc(NS(=O)(=O)c3c(F)cccc3F)c(F)c12	enzyme activity	inhibitor	radiometric	1 µM	remaining activity	101%
Cc1nccc(COC(=O)N2C[C@@H]3[C@@H](CNC(=O)c4ccc5[nH]nnc5c4)[C@@H]3C2)n1	cell-free assay	–	competition with immobilised ligand	1 µM	remaining binding	92%
